From ChEMBL document CHEMBL3227917, “Structure-activity relationships of dimeric Catharanthus alkaloids. 2. Experimental antitumor activities of N-substituted deacetylvinblastine amide (vindesine) sulfates” (J Med Chem, 1979)

Legend:
[1] = Antitumor activity against mouse Gardner lymphosarcoma allografted in C3H mouse assessed as tumor growth inhibition at 0.10 mg/kg, ip administered daily for 8 to 10 days; assay type: functional; settings: route intraperitoneal, read-out: TGI
How it was run: (§1)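 Gardner lymphosarcoma in C3H mice; sulfate salts unless noted, given ip daily for 8–10 days, treatment starting 8 days after tumor implantation. Tumor growth inhibition scored as –, 0–25%; +, 26–50%; ++, 51–75%; +++, 76–100%; T, lethal to ≥5 of 10 animals per group. Average of one or more tests.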

[2] = Antitumor activity against mouse Gardner lymphosarcoma allografted in C3H mouse assessed as tumor growth inhibition at 0.05 mg/kg, ip administered daily for 8 to 10 days; assay type: functional; settings: route intraperitoneal, read-out: TGI; how it was run: as §1
[3] = Antitumor activity against mouse Gardner lymphosarcoma allografted in C3H mouse assessed as tumor growth inhibition at 0.30 mg/kg, ip administered daily for 8 to 10 days; assay type: functional; settings: route intraperitoneal, read-out: TGI; how it was run: as §1
[4] = tested on: Mus musculus; experiment: Toxicity in C3H mouse allografted with mouse Gardner lymphosarcoma assessed as lethality at 0.5 mg/kg, ip administered daily for 8 to 10 days; assay type: organism-based; parameters: dose 0.5 mg/kg, route intraperitoneal; settings: in vivo
How it was run: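 Tumor-bearing mice given sulfate salts ip daily for 8–10 days; values are the average of one or more tests. Toxic means lethal to ≥5 of 10 animals per group.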

[5] = Antitumor activity against mouse Ridgway osteogenic sarcoma allografted in AKR mouse assessed as tumor growth inhibition at 0.20 mg/kg, ip administered daily for 8 to 10 days compound treatment commenced 8 days after tumor implantation; assay type: functional; settings: route intraperitoneal, read-out: TGI
[6] = Antitumor activity against mouse Ridgway osteogenic sarcoma allografted in AKR mouse assessed as tumor growth inhibition at 0.30 mg/kg, ip administered daily for 8 to 10 days compound treatment commenced 8 days after tumor implantation; assay type: functional; settings: route intraperitoneal, read-out: TGI
[7] = Antitumor activity against mouse P1534 cells allografted in DBA2 mouse assessed as tumor growth inhibition at 0.25 mg/kg, ip administered daily for 8 to 10 days; assay type: functional; settings: route intraperitoneal, read-out: TGI
How it was run: (§2)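 P1534(J) leukemia implanted sc in DBA2 mice; sulfate salts dosed ip daily for 8–10 days. Growth inhibition scored –, 0–25%; +, 26–50%; ++, 51–75%; +++, 76–100%; T, lethal to ≥5 of 10 animals per group. Average of one or more tests.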

[8] = Antitumor activity against mouse Ridgway osteogenic sarcoma allografted in AKR mouse assessed as tumor growth inhibition at 0.05 mg/kg, ip administered daily for 8 to 10 days compound treatment commenced 8 days after tumor implantation; assay type: functional; settings: route intraperitoneal, read-out: TGI
[9] = tested on: CHO; experiment: Mitotic arrest in CHO cells assessed as increase in cell accumulation at 0.002 ug/ml; assay type: functional, Cricetulus griseus
How it was run: (§3)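 Chinese hamster ovary cells in tissue culture, scored for mitotic arrest as increase in cells in mitotic arrest over control: +++, 40–50%; ++, 15–40%; +, 10–15%; ±, 7–10%; –, 3–7%. Cytotoxicity noted separately.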

[10] = Antitumor activity against mouse Ridgway osteogenic sarcoma allografted in AKR mouse assessed as tumor growth inhibition at 0.40 mg/kg, ip administered daily for 8 to 10 days compound treatment commenced 8 days after tumor implantation; assay type: functional; settings: route intraperitoneal, read-out: TGI
[11] = tested on: Mus musculus; experiment: Toxicity in mouse assessed as body weight at 0.5 mg/kg, ip administered twice per week for 4 weeks, then three doses per week for 3 weeks and finally six doses per week for 2 weeks measured at week 9 (reference value: 18.5 +/- 0.5 gms); settings: in vivo
[12] = Antitumor activity against mouse Gardner lymphosarcoma allografted in C3H mouse assessed as tumor growth inhibition at 0.20 mg/kg, ip administered daily for 8 to 10 days; assay type: functional; settings: route intraperitoneal, read-out: TGI; how it was run: as §1
[13] = Antitumor activity against mouse Gardner lymphosarcoma allografted in C3H mouse assessed as tumor growth inhibition at 0.40 mg/kg, ip administered daily for 8 to 10 days; assay type: functional; settings: route intraperitoneal, read-out: TGI; how it was run: as §1
[14] = tested on: CHO; experiment: Mitotic arrest in CHO cells assessed as increase in cell accumulation at 0.02 ug/ml; assay type: functional, Cricetulus griseus; how it was run: as §3
[15] = Antitumor activity against mouse Ridgway osteogenic sarcoma allografted in AKR mouse assessed as tumor growth inhibition at 0.10 mg/kg, ip administered daily for 8 to 10 days compound treatment commenced 8 days after tumor implantation; assay type: functional; settings: route intraperitoneal, read-out: TGI
[16] = tested on: CHO; experiment: Mitotic arrest in CHO cells assessed as increase in cell accumulation at 2 ug/ml; assay type: functional, Cricetulus griseus; how it was run: as §3
[17] = tested on: CHO; experiment: Mitotic arrest in CHO cells assessed as increase in cell accumulation at 0.2 ug/ml; assay type: functional, Cricetulus griseus; how it was run: as §3
[18] = tested on: P388/VCR; experiment: Antitumor activity against mouse P388/VCR cells allografted in B6D2F1 mouse assessed as increase in host lifespan at 0.60 mg/kg, ip administered on days 1, 5 and 9; assay type: functional; settings: dose 0.6 mg/kg; route intraperitoneal
How it was run: (§4)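 P388/VCR leukemia in groups of 10 B6D2F1 mice, run at Lilly using the cell strain received from NCI. Sulfate salts given ip on days 1, 5 and 9. Read-out is percent increase in lifespan.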

[19] = Antitumor activity against mouse P1534 cells allografted in DBA2 mouse assessed as tumor growth inhibition at 0.20 mg/kg, ip administered daily for 8 to 10 days; assay type: functional; settings: route intraperitoneal, read-out: TGI; how it was run: as §2
[20] = tested on: P388/S; experiment: Antitumor activity against mouse P388/S cells allografted in CD2F1 mouse assessed as increase in host lifespan at 0.36 mg/kg, ip administered on days 1, 5 and 9; assay type: functional; settings: route intraperitoneal
How it was run: (§5)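 Groups of eight male CD2F1 mice bearing P388 leukemia, run at NCI. Sulfate salts given ip on days 1, 5 and 9. Read-out is percent increase in lifespan.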

[21] = Toxicity in iv dosed mouse assessed as lethality; assay type: organism-based; settings: in vivo
[22] = tested on: P388/VCR; experiment: Antitumor activity against mouse P388/VCR cells allografted in B6D2F1 mouse assessed as increase in host lifespan at 0.90 mg/kg, ip administered on days 1, 5 and 9; assay type: functional; settings: dose 0.9 mg/kg; route intraperitoneal; how it was run: as §4
[23] = Antitumor activity against mouse P388/VCR/I/63 cells allografted in Dublin-CDF1 mouse assessed as increase in host lifespan at 1.5 mg/kg, ip administered on days 1, 5 and 9; assay type: functional; settings: route intraperitoneal
[24] = tested on: P388/S; experiment: Antitumor activity against mouse P388/S cells allografted in CD2F1 mouse assessed as increase in host lifespan at 1.67 mg/kg, ip administered on days 1, 5 and 9; assay type: functional; settings: route intraperitoneal; how it was run: as §5
[25] = Antitumor activity against mouse P1534 cells allografted in DBA2 mouse assessed as tumor growth inhibition at 0.10 mg/kg, ip administered daily for 8 to 10 days; assay type: functional; settings: route intraperitoneal, read-out: TGI; how it was run: as §2
[26] = tested on: P388/VCR; experiment: Antitumor activity against mouse P388/VCR cells allografted in CD2F1 mouse assessed as increase in host lifespan at 0.60 mg/kg, ip administered on days 1, 5 and 9; assay type: functional; settings: dose 0.6 mg/kg; route intraperitoneal; how it was run: as §5
[27] = tested on: P388/VCR; experiment: Antitumor activity against mouse P388/VCR cells allografted in CD2F1 mouse assessed as increase in host lifespan at 0.36 mg/kg, ip administered on days 1, 5 and 9; assay type: functional; settings: route intraperitoneal; how it was run: as §5
[28] = tested on: Mus musculus; experiment: Toxicity in CD2F1 mouse allografted with mouse P388/VCR cells at 1.67 mg/kg, ip administered on days 1, 5 and 9; assay type: organism-based; parameters: dose 1.67 mg/kg, route intraperitoneal; settings: in vivo
[29] = tested on: CHO; experiment: Cytotoxicity against CHO cells at 0.02 ug/ml; assay type: cell-based, Cricetulus griseus; settings: chinese hamster; how it was run: as §3
[30] = tested on: P388/VCR; experiment: Antitumor activity against mouse P388/VCR cells allografted in B6D2F1 mouse assessed as increase in host lifespan at 1.20 mg/kg, ip administered on days 1, 5 and 9; assay type: functional; settings: dose 1.2 mg/kg; route intraperitoneal; how it was run: as §4
[31] = tested on: P388/S; experiment: Antitumor activity against mouse P388/S cells allografted in CD2F1 mouse assessed as increase in host lifespan at 0.60 mg/kg, ip administered on days 1, 5 and 9; assay type: functional; settings: dose 0.6 mg/kg; route intraperitoneal; how it was run: as §5
[32] = tested on: P388/VCR; experiment: Antitumor activity against mouse P388/VCR cells allografted in CD2F1 mouse assessed as increase in host lifespan at 1.00 mg/kg, ip administered on days 1, 5 and 9; assay type: functional; settings: route intraperitoneal; how it was run: as §5
[33] = tested on: P388/S; experiment: Antitumor activity against mouse P388/S cells allografted in CD2F1 mouse assessed as increase in host lifespan at 1.00 mg/kg, ip administered on days 1, 5 and 9; assay type: functional; settings: route intraperitoneal; how it was run: as §5
[34] = Antitumor activity against mouse P388/VCR/I/63 cells allografted in Dublin-CDF1 mouse assessed as day of host death at 1.5 mg/kg, ip administered on days 1, 5 and 9 (reference value: 10 days); assay type: functional; settings: route intraperitoneal

CC[C@]1(O)C[C@H]2CN(CCc3c([nH]c4ccccc34)[C@@](C(=O)OC)(c3cc4c(cc3OC)N(C)[C@H]3[C@@](O)(C(=O)NC)[C@H](O)[C@]5(CC)C=CCN6CC[C@]43[C@@H]65)C2)C1.O=S(=O)(O)O
inhibition in vivo at 0.1 mg/kg [1]: 0% | inhibition in vivo at 0.05 mg/kg [2]: 0% | inhibition in vivo at 0.3 mg/kg [3]: 76% | Activity [4]: Toxic | inhibition in vivo at 0.2 mg/kg [5]: 51% | inhibition in vivo at 0.3 mg/kg [6]: 76% | inhibition in vivo at 0.25 mg/kg [7]: 76% | inhibition in vivo at 0.05 mg/kg [8]: 0% | Activity [9]: 3% | inhibition in vivo at 0.4 mg/kg [10]: 76% | Activity [11]: 24.6 g | inhibition in vivo at 0.2 mg/kg [12]: 76% | inhibition in vivo at 0.4 mg/kg [13]: 76% | Activity [14]: 15% | inhibition in vivo at 0.1 mg/kg [15]: 0%

CC[C@]1(O)C[C@@H]2C[C@](C(=O)OC)(c3cc4c(cc3OC)N(C)[C@H]3[C@@](O)(C(N)=O)[C@H](O)[C@]5(CC)C=CCN6CC[C@]43[C@@H]65)c3[nH]c4ccccc4c3CC[N+]([O-])(C2)C1
Activity [16]: 15% | Activity [17]: 7%

CC[C@]1(O)C[C@H]2CN(CCc3c([nH]c4ccccc34)[C@@](C(=O)OC)(c3cc4c(cc3OC)N(C=O)[C@H]3[C@@](O)(C(=O)OC)[C@H](OC(C)=O)[C@]5(CC)C=CCN6CC[C@]43[C@@H]65)C2)C1.O=S(=O)(O)O [VINCRISTINE SULFATE]
Activity [18]: 5% | inhibition in vivo at 0.2 mg/kg [19]: 76% | Activity [20]: 83% | LD50 [21]: 2.1 mg/kg | Activity [22]: 0% | Activity [23]: 50% | Activity [24]: 96% | inhibition in vivo at 0.25 mg/kg [7]: 76% | inhibition in vivo at 0.1 mg/kg [25]: 51% | Activity [9]: 10% | Activity [26]: 0% | Activity [27]: 0% | Activity [28]: Toxic | Activity [29]: Toxic | Activity [30]: 0% | Activity [31]: 83% | Activity [14]: 40% | Activity [32]: 0% | Activity [33]: 138% | Activity [34]: 15 days
